# An excerpt weighted towards active compounds, which were near 0.55% of everything screened.
# ABCB6 inh 2: inhibitors of human ABC transporter ABCB6. Q9NP58. K562-ABCB6 porphyrin accumulation, flow cytometry, 1 h; active compounds read low. fluorescence ratio to DMSO, % at 10 µM. actives 0.19% (n = 360,000);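 active means fluorescence ratio to DMSO below 75%, the collection mean minus 3 SD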;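 further: signal is porphyrin accumulated inside mitochondria; 100% equals median channel fluorescence of DMSO control wells; lower ratio means ABCB6 inhibition with less porphyrin fluorescence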
# Target sequence (Q9NP58 whole entry, looked up): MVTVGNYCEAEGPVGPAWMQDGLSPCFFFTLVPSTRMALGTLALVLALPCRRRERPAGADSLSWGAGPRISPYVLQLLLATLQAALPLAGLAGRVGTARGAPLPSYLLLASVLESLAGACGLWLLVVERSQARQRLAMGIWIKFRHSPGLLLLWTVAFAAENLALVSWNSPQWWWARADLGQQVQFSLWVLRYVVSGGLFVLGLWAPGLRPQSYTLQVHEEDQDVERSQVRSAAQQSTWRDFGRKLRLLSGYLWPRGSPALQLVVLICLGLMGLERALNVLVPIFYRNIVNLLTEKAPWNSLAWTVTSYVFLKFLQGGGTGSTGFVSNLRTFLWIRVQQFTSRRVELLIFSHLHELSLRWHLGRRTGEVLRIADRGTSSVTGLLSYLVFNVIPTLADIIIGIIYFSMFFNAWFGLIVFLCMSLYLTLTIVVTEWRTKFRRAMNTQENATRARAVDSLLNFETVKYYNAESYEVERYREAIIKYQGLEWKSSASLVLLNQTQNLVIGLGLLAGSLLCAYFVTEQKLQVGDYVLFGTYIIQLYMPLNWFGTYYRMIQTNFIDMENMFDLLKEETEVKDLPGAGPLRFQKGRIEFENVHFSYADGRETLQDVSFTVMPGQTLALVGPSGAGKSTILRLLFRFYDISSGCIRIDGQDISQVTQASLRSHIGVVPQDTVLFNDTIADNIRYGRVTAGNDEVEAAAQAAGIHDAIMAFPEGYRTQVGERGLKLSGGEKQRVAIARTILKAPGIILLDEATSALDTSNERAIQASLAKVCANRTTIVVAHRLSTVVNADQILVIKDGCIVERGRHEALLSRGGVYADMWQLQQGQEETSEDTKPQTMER
# p97 ATPase inh: inhibitors of human p97 ATPase. recombinant p97 ATPase, Kinase-Glo ATP luminescence, 3 h. inhibition, % at 8 µM. actives 0.42% (n = 220,000). P55072. AID 1481; in the data active means inhibition above about 15%;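 further: 0% = DMSO vehicle and 100% = wells lacking enzyme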
# Rad51 HR inh: blocks human Rad51 in homologous recombination. hRad51 DNA strand exchange, fluorescence dequenching. Q06609. inhibition, % at 10 µM. AID 1385. actives 0.085% (n = 200,000);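 active means inhibition above 40% at the single screening dose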;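 further: 0% = DMSO control wells and 100% = blanks with heterologous ssDNA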
#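 Read-out basis: percent inhibition relative to plate controls and blanks / Assay system: human Rad51 nucleoprotein filaments preassembled on unlabelled ssDNA / Timing: filaments 15 min 37 °C, then compound 30 min / Control set: per-plate controls and blanks / Technique: fluorescence dequenching at 485/520 nm / Compound: 10 µM final, single point / Also added: Fluorescein- and BHQ1-tagged 47-mer duplex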
# ABCB1 inh: blocks JC-1 efflux by human ABCB1 transporter; P08183; CCRF-Adr cells, flow cytometry; inhibition, % at 6.6 µM; actives 0.067% (n = 190,000); AID 1326; in the data active means inhibition above about 40%;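 further: 0% = vehicle and 100% = reference inhibitor; higher value means more JC-1 retained so stronger ABCB1 efflux block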
# ABCG2 block: inhibitors of human ABCG2 transporter, ABCB1 counter-screen; Q9UNQ0; IgMXP3 cells, JC-1 efflux, flow cytometry; inhibition, % at 6.6 µM; actives 0.1% (n = 190,000); AID 1325;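 active means inhibition above 80%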;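 further: 0% = DMSO and 100% = nicardipine control wells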
#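 Test system: IgMXP3 (ABCG2) plus far-red-tagged CCRF-Adr (ABCB1) cells. Reagent: JC-1 dye as substrate. Timing: 10 min exposure at 25 °C with rotation, no wash. Measured by: flow cytometric JC-1 green MFI at 530 nm. Read-out: percent efflux inhibition, scaled nicardipine 100% to DMSO 0%. Control set: nicardipine and DMSO wells.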
# HSV replic up: HSV replication enhancement. AID 1956. actives 0.005% (n = 220,000). HSV replication augmentation in cells, fold increase. maximum fold increase; in the data active means maximum fold increase above about 1.5; tested in PC3 cells
# Numbers without * were called inactive; i = inactive; ? = inconclusive; · = not tested or not shown; + = active, no number.
SMILES,ABCB6 inh 2,p97 ATPase inh,Rad51 HR inh,ABCB1 inh,ABCG2 block,HSV replic up
O=C(NCc1cccs1)c1nc(-c2cccs2)no1,101.0,3.6,41.3*,1.9,26.2,i
Cc1cc(-c2ccccc2)nc2cc(C(N)=O)nn12,6.0*,-1.2,-2.9,0.5,9.4,i
O=[n+]1c2c(n([O-])c3cc(Br)ccc31)CCCC2,96.0,2.0,·,-1.3,-9.0,i
CCCCN(CC)CCNC(=O)CN(C)S(=O)(=O)c1ccc2c(c1)c(=O)n(C)c(=O)n2C,88.0,15.3*,-0.7,-0.3,-1.4,i
CN1CCN(C2=C(Cl)C(=O)N(Cc3ccccc3)C2=O)CC1,96.0,5.9,52.4*,0.3,1.0,i
Cc1nc(NC(=O)c2ccccc2)sc1-c1cc(C(=O)O)nn1Cc1ccccc1,104.0,·,·,·,·,·
O=C(NC1CCCC1)C1CCC(=O)N1C1CCCCC1 (centres undefined),97.0,3.9,44.6*,-0.6,-1.1,i
COc1ccccc1/C=C1/C(=O)N(c2ccccc2)N=C1C,74.0*,·,·,·,·,·
COc1cccc(NC(=O)/C=C/c2ccc(S(=O)(=O)N3CCOCC3)cc2)c1,91.0,·,·,·,·,·
CCc1noc(C)c1C(=O)Nc1nc2c(C)cc(C)cc2s1,100.0,·,·,·,·,·
CSC1=NSC2=NC(=O)/C(=C/c3coc4ccccc4c3=O)C(=N)N12,98.0,11.8,i,33.9,+,?
CSc1ncc(Cl)c(C(=O)Nc2ccc(C)c(C)c2)n1,98.0,·,·,·,·,·
Cc1ccc(Cc2c(-c3ccc(C)cc3)nc3c(Cl)cc(C(F)(F)F)cn23)cc1,123.0,·,·,·,·,·
CC1=NN(c2ccccc2)C(=O)/C1=C\c1cn(-c2ccccc2)nc1C,92.0,3.2,-8.9,-0.1,1.0,i
Cc1ccc(CNC(=O)CSCc2ccc(F)cc2)cc1,99.0,0.7,46.1*,0.2,0.9,i
COc1cccc(NC(=O)N2CCCC2)c1,93.0,1.3,42.5*,0.6,8.5,i
CCOC(=O)C1=C(C)C(c2ccc(OC)cc2OC)NC(=O)N1 (centres undefined),97.0,-4.9,-1.0,1.2,89.7*,i
O=C(NCC1OCCc2ccccc21)c1ccc(NC(=O)c2ccccc2Cl)cc1 (centres undefined),97.0,0.0,-4.9,-9.4,-0.1,i
CSC1=NCCN1C(=O)c1ccc(S(=O)(=O)N(C)C)cc1,101.0,15.0*,4.1,-2.0,-3.4,i
Cc1ccc(-c2nc3ccc(C)cn3c2CC2CCCCC2)cc1,119.0,·,·,·,·,·
CCOC(=O)c1c(NC(=O)CSc2ncnc3ccccc23)sc(C(C)=O)c1C,96.0,0.3,-3.9,41.7*,39.6,i
COc1ccc(OC)c(NC(=O)c2cccc(C)c2[N+](=O)[O-])c1,103.0,0.2,8.9,-1.4,4.7,i
Cc1ccc(CCNC(=O)CCS(=O)(=O)c2ccc(Br)cc2)cc1,94.0,7.6,-4.5,0.2,0.1,i
CC(C)(C)OC(=O)NCCCCCNC(=O)c1[nH]cnc1C(=O)N[C@@H](CCCCNC(=O)OC(C)(C)C)C(=O)OC(C)(C)C,67.0*,-3.7,-4.2,1.0,13.8,i
Cc1c(C)c2ccc(OS(C)(=O)=O)c(C)c2oc1=O,69.0*,1.5,·,0.7,3.5,i
SMILES,ABCB6 inh 2,p97 ATPase inh,Rad51 HR inh,ABCB1 inh,ABCG2 block,HSV replic up
COc1ccc(N2CC(C(=O)N/N=C/c3ccc([N+](=O)[O-])cc3)CC2=O)cc1 (centres undefined),102.0,4.3,4.7,0.3,4.8,i
CCn1c(=O)c2cc(C(=O)NC(C)C)sc2c2ccccc21,98.0,14.5*,-21.4,·,·,i
O=C(CN1C(=O)C2CC=CCC2C1=O)Nc1nccs1 (centres undefined),100.0,·,51.6*,0.0,-0.6,i
C[C@H](NC(=O)C1CCN(S(=O)(=O)c2ccccc2)CC1)C(=O)NCc1ccncc1,91.0,·,·,·,·,·
O=[N+]([O-])c1ccccc1-c1ccc(/C=N/n2cnnc2)o1,97.0,1.5,-1.6,0.4,27.5,i
COc1cc(-n2c3nc4ccccc4nc3c3c(=O)n(Cc4ccco4)cnc32)cc(OC)c1OC,·,2.8,·,·,·,·
O=C(CCl)Nc1cccc(Oc2ccccc2)c1,95.0,4.1,-4.2,0.6,2.7,i

# Source: PubChem
